ChEMBL document CHEMBL3044558, “Structure-activity relationship development of dihaloaryl triazole compounds as insecticides and acaricides. 1. Phenyl thiophen-2-yl triazoles” (2007)
In brackets after ≈: the same amount, converted by molar mass. Activity calls are given as the source filed them. No cut-off for these calls is given here.

Columns and labels:
Heliothis virescens [1] = experiment: Insecticidal activity against Heliothis virescens (tobacco budworm) second-instar larvae infested on compound pre-treated cotton cotyledon disk assessed as insect mortality measured 5 days post compound treatment under green house conditions; assay type: functional; conditions: for LC50: Heliothis virescens
Summary of the method: (§1)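 Leaf disks treated, air-dried and placed singly in cups. Cotton cotyledon disks each get one second-instar tobacco budworm larva; cabbage leaf disks each get one second-instar cabbage looper larva. Cups are capped and held in a growth chamber at 25 °C, 50-55% RH, 14 h light/10 h dark for 5 days.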

Heliothis virescens [2] = experiment: Insecticidal activity against Heliothis virescens (tobacco budworm) second-instar larvae infested on 400 ppm compound pre-treated cotton cotyledon disk assessed as insect mortality measured 5 days post compound treatment under green house conditions; assay type: functional
Aphis gossypii [3] = experiment: Insecticidal activity against Aphis gossypii (cotton aphid) infested one week old Crookneck squash plants assessed as insect mortality at 50 ppm measured after 3 days post compound application under green house conditions; assay type: functional; conditions: 72 h
Trichoplusia ni [4] = experiment: Insecticidal activity against Trichoplusia ni (cabbage looper) second-instar larvae infested on compound pre-treated cabbage leaf disk assessed as insect mortality measured 5 days post compound treatment under green house conditions; assay type: functional; conditions: for LC50: Trichoplusia ni, foliar; summary of the method: as §1
Spodoptera exigua [5] = experiment: Insecticidal activity against Spodoptera exigua second-instar larvae feeded on 400 ppm compound treated lepidopteran diet assessed as insect mortality measured 5 days post compound treatment under green house conditions; assay type: functional; conditions: at 400 ppm
Bemisia tabaci [6] = test system: Bemisia tabaci
Aphis gossypii [7] = experiment: Insecticidal activity against Aphis gossypii (cotton aphid) infested one week old Crookneck squash plants assessed as insect mortality at 5 ppm measured after 3 days post compound application under green house conditions; assay type: functional; conditions: 72 h
Trichoplusia ni [8] = experiment: Insecticidal activity against Trichoplusia ni (cabbage looper) second-instar larvae infested on 400 ppm compound pre-treated cabbage leaf disk assessed as insect mortality measured 5 days post compound treatment under green house conditions; assay type: functional; conditions: at 400 ppm
Tetranychus urticae [9] = experiment: Insecticidal activity against female Tetranychus urticae (two-spotted spider mite) infested cotton leaf disks followed by 2.5 ppm compound spraying after oviposit assessed as insect mortality measured after 6 days post compound application under green house conditions; assay type: functional; conditions: foliar, 144 h
Myzus persicae = experiment: Insecticidal activity against Myzus persicae (green peach aphid) assessed as insect mortality at 50 ppm; assay type: functional
Spodoptera exigua [10] = experiment: Insecticidal activity against Spodoptera exigua second-instar larvae feeded on compound treated lepidopteran diet assessed as insect mortality measured 5 days post compound treatment under green house conditions; assay type: functional; conditions: for LC50: Spodoptera exigua, 120 h
Tetranychus urticae [11] = experiment: Insecticidal activity against female Tetranychus urticae (two-spotted spider mite) infested cotton leaf disks followed compound spraying after oviposit assessed as insect mortality measured after 6 days post compound application under green house conditions; assay type: functional; conditions: for LC50: Tetranychus urticae, foliar, 144 h
Aphis gossypii [12] = experiment: Insecticidal activity against Aphis gossypii (cotton aphid) infested one week old Crookneck squash plants assessed as insect mortality measured after 3 days post compound application under green house conditions; assay type: functional; conditions: for LC50: Aphis gossypii, 72 h
Trichoplusia ni [13] = test system: Trichoplusia ni
Bemisia tabaci [14] = experiment: Insecticidal activity against Bemisia tabaci (sweet potato whitefly) second-instar larvae infested five weeks old cotton plants followed by compound 250 ppm compound spraying after insect oviposit assessed as insect mortality measured 13 days post compound treatment under green house conditions; assay type: functional

**Q.** Which LC50 (Heliothis virescens [1]) does the source give for `Cn1nc(-c2c(F)cccc2Cl)nc1-c1sc(-c2ccc(OC(F)(F)F)cc2)cc1Cl` here?
**A.** 62 µg/mL (≈ 127 µM)

**Q.** What about the mortality (Heliothis virescens [2]) of the same molecule?
**A.** 90%

**Q.** What about the mortality at 50 ppm (Aphis gossypii [3]) of the same molecule?
**A.** 90%

**Q.** And the LC90 (Trichoplusia ni [4])?
**A.** 69.2 ppm

**Q.** What about the LC50 (Trichoplusia ni [4]) of the same molecule?
**A.** 4.02 µg/mL (≈ 8.23 µM)

**Q.** What about the mortality (Spodoptera exigua [5]) of the same molecule?
**A.** 70%

**Q.** And the mortality (Bemisia tabaci [6])?
**A.** inactive

**Q.** What about the mortality at 5 ppm (Aphis gossypii [7]) of the same molecule?
**A.** 80%

**Q.** And the mortality (Trichoplusia ni [8])?
**A.** 90%

**Q.** What about the mortality at 2.5 ppm (Tetranychus urticae [9]) of the same molecule?
**A.** 90%

**Q.** What about the LC50 (Myzus persicae) of the same molecule?
**A.** 65 µg/mL (≈ 133 µM)

**Q.** And the LC50 (Spodoptera exigua [10])?
**A.** < 1.6 µg/mL

**Q.** Which LC50 (Tetranychus urticae [11]) does the source give for `Cc1c(Br)csc1-c1nc(-c2c(F)cccc2Cl)nn1C` here?
**A.** 0.29 µg/mL (≈ 0.75 µM)

**Q.** And the LC50 (Aphis gossypii [12])?
**A.** 0.7 µg/mL (≈ 1.81 µM)

**Q.** What about the LC50 (Myzus persicae) of the same molecule?
**A.** 0.8 µg/mL (≈ 2.07 µM)

**Q.** Which results are given for `Cn1nc(-c2c(F)cccc2Cl)nc1-c1sc(-c2ccc(OC(F)(F)C(F)Br)cc2)cc1Cl` (stereo not given)?
**A.** LC50 (Heliothis virescens [1]): 53.7 µg/mL (≈ 92.4 µM); mortality (Heliothis virescens [2]): 90%; mortality at 50 ppm (Aphis gossypii [3]): 90%; LC50 (Trichoplusia ni [4]): < 1.6 µg/mL; mortality (Spodoptera exigua [5]): 50%; mortality (Bemisia tabaci [6]): inactive; mortality at 5 ppm (Aphis gossypii [7]): 54%; mortality (Trichoplusia ni [8]): 70%; mortality at 2.5 ppm (Tetranychus urticae [9]): 90%; LC50 (Myzus persicae): 70 µg/mL (≈ 120 µM); LC50 (Spodoptera exigua [10]): < 1.6 µg/mL

**Q.** What does the source list for `Cc1cc(-c2ccc(OC(F)(F)F)cc2)sc1-c1nc(-c2c(F)cccc2Cl)nn1C`?
**A.** LC50 (Heliothis virescens [1]): 225 µg/mL (≈ 481 µM); LC90 (Tetranychus urticae [11]): 0.151 ppm; LC50 (Tetranychus urticae [11]): < 0.04 µg/mL; mortality (Heliothis virescens [2]): 80%; mortality at 50 ppm (Aphis gossypii [3]): 60%; LC50 (Trichoplusia ni [4]): < 1.6 µg/mL; mortality (Spodoptera exigua [5]): 90%; LC90 (Aphis gossypii [12]): 12.8 ppm; LC50 (Aphis gossypii [12]): 0.5 µg/mL (≈ 1.07 µM); mortality (Bemisia tabaci [6]): inactive; mortality (Trichoplusia ni [8]): 90%; mortality at 2.5 ppm (Tetranychus urticae [9]): 90%; LC50 (Myzus persicae): 13.7 µg/mL (≈ 29.3 µM); LC50 (Spodoptera exigua [10]): < 1.6 µg/mL

**Q.** What does the source list for `Cn1nc(-c2c(F)cccc2Cl)nc1-c1sc(-c2ccc(OC(F)(F)C(F)Cl)cc2)cc1Cl` (stereo not given)?
**A.** LC50 (Heliothis virescens [1]): < 1.6 µg/mL; mortality (Trichoplusia ni [13]): inactive; mortality (Heliothis virescens [2]): 90%; mortality at 50 ppm (Aphis gossypii [3]): 90%; LC50 (Trichoplusia ni [4]): < 1.6 µg/mL; mortality (Spodoptera exigua [5]): 60%; mortality (Bemisia tabaci [6]): inactive; mortality at 5 ppm (Aphis gossypii [7]): 72%; mortality at 2.5 ppm (Tetranychus urticae [9]): 90%; LC50 (Myzus persicae): 78 µg/mL (≈ 145 µM); LC50 (Spodoptera exigua [10]): < 1.6 µg/mL

**Q.** With `Cn1nc(-c2c(F)cccc2Cl)nc1-c1ccc(-c2ccc(OC(F)(F)F)cc2)s1` as the molecule, how does the LC50 (Heliothis virescens [1]) read?
**A.** 122 µg/mL (≈ 269 µM)

**Q.** What about the mortality (Trichoplusia ni [13]) of the same molecule?
**A.** inactive

**Q.** What about the mortality (Bemisia tabaci [14]) of the same molecule?
**A.** <50%

**Q.** And the mortality (Heliothis virescens [2])?
**A.** 90%

**Q.** What about the mortality at 50 ppm (Aphis gossypii [3]) of the same molecule?
**A.** 90%

**Q.** And the LC90 (Trichoplusia ni [4])?
**A.** 27.7 ppm

**Q.** What about the LC50 (Trichoplusia ni [4]) of the same molecule?
**A.** 20.6 µg/mL (≈ 45.4 µM)

**Q.** What about the mortality (Spodoptera exigua [5]) of the same molecule?
**A.** 70%

**Q.** What about the mortality at 5 ppm (Aphis gossypii [7]) of the same molecule?
**A.** 47%

**Q.** What about the mortality at 2.5 ppm (Tetranychus urticae [9]) of the same molecule?
**A.** 90%

**Q.** And the LC50 (Myzus persicae)?
**A.** 9.6 µg/mL (≈ 21.2 µM)

**Q.** What about the LC90 (Spodoptera exigua [10]) of the same molecule?
**A.** 59.9 ppm

**Q.** What about the LC50 (Spodoptera exigua [10]) of the same molecule?
**A.** 49.9 µg/mL (≈ 110 µM)

**Q.** With `Cc1cc(-c2ccc(OC(F)(F)C(F)Br)cc2)sc1-c1nc(-c2c(F)cccc2Cl)nn1C` (stereo not given) as the molecule, how does the LC50 (Heliothis virescens [1]) read?
**A.** 3.93 µg/mL (≈ 7.01 µM)

**Q.** And the mortality (Heliothis virescens [2])?
**A.** 90%

**Q.** What about the mortality at 50 ppm (Aphis gossypii [3]) of the same molecule?
**A.** 90%

**Q.** And the LC50 (Trichoplusia ni [4])?
**A.** < 1.6 µg/mL

**Q.** What about the mortality (Spodoptera exigua [5]) of the same molecule?
**A.** 70%

**Q.** And the mortality (Bemisia tabaci [6])?
**A.** inactive

**Q.** And the mortality at 5 ppm (Aphis gossypii [7])?
**A.** 89%

**Q.** What about the mortality (Trichoplusia ni [8]) of the same molecule?
**A.** <50%

**Q.** What about the mortality at 2.5 ppm (Tetranychus urticae [9]) of the same molecule?
**A.** 90%

**Q.** And the LC50 (Myzus persicae)?
**A.** 62 µg/mL (≈ 111 µM)

**Q.** What about the LC50 (Spodoptera exigua [10]) of the same molecule?
**A.** 2.17 µg/mL (≈ 3.87 µM)

**Q.** For `Cc1cc(-c2ccc(OC(F)(F)C(F)Cl)cc2)sc1-c1nc(-c2c(F)cccc2Cl)nn1C` (stereo not given), which LC50 (Heliothis virescens [1]) is on record?
**A.** < 1.6 µg/mL

**Q.** And the mortality (Bemisia tabaci [14])?
**A.** <50%

**Q.** What about the LC90 (Tetranychus urticae [11]) of the same molecule?
**A.** 2.07 ppm

**Q.** And the LC50 (Tetranychus urticae [11])?
**A.** < 0.1 µg/mL

**Q.** What about the mortality (Heliothis virescens [2]) of the same molecule?
**A.** 90%

**Q.** And the mortality at 50 ppm (Aphis gossypii [3])?
**A.** 90%

**Q.** And the LC50 (Trichoplusia ni [4])?
**A.** < 1.6 µg/mL

**Q.** What about the mortality (Spodoptera exigua [5]) of the same molecule?
**A.** 60%

**Q.** And the LC50 (Aphis gossypii [12])?
**A.** < 0.5 µg/mL

**Q.** What about the mortality (Trichoplusia ni [8]) of the same molecule?
**A.** 90%

**Q.** And the mortality at 2.5 ppm (Tetranychus urticae [9])?
**A.** 90%

**Q.** And the LC50 (Myzus persicae)?
**A.** < 3.1 µg/mL

**Q.** What about the LC50 (Spodoptera exigua [10]) of the same molecule?
**A.** < 1.79 µg/mL

**Q.** How did the LC90 (Heliothis virescens [1]) turn out when `Cc1cc(-c2cccc(OC(F)(F)C(F)Cl)c2)sc1-c1nc(-c2c(F)cccc2Cl)nn1C` (stereo not given) was run?
**A.** 151 ppm

**Q.** And the LC50 (Heliothis virescens [1])?
**A.** 4.38 µg/mL (≈ 8.48 µM)

**Q.** What about the mortality (Trichoplusia ni [13]) of the same molecule?
**A.** inactive

**Q.** What about the mortality (Heliothis virescens [2]) of the same molecule?
**A.** 90%

**Q.** What about the mortality at 50 ppm (Aphis gossypii [3]) of the same molecule?
**A.** 90%

**Q.** And the LC50 (Trichoplusia ni [4])?
**A.** < 1.6 µg/mL

**Q.** And the mortality (Spodoptera exigua [5])?
**A.** 60%

**Q.** What about the mortality (Bemisia tabaci [6]) of the same molecule?
**A.** inactive

**Q.** What about the mortality at 5 ppm (Aphis gossypii [7]) of the same molecule?
**A.** 91%

**Q.** What about the mortality at 2.5 ppm (Tetranychus urticae [9]) of the same molecule?
**A.** 90%

**Q.** What about the LC50 (Myzus persicae) of the same molecule?
**A.** 75 µg/mL (≈ 145 µM)

**Q.** And the LC50 (Spodoptera exigua [10])?
**A.** 23.1 µg/mL (≈ 44.7 µM)
